Screens from PubChem.
Shown are actives, neighbours in structure and some others; about 1.6% of the full set was active somewhere.
JMJD2C inh: blocks human GASC-1 demethylase activity; Q9H3R0; GST-JMJD2C(1-420) H3K9me3 demethylation, DELFIA europium; inhibition, % at 2.35 µM; 330,000 compounds, 0.069% hits;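 active means more than half of a compound's replicate wells show inhibition beyond 50%, single wells judged on their own value; inconclusive means some, but no more than half, of replicates pass 50% inhibition; inactive means no replicate passes 50% inhibition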;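 further: signal counts dimethyl H3K9 product captured on neutravidin plate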
GSTO1 counter: GSTO1 inhibition, counter-screen for RBBP9 inhibitors; P78417; inhibition, % at 5.96 µM; recombinant GSTO1, activity-based probe fluorescence polarization; AID 1974; 300,000 compounds, 1.1% hits;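 active means inhibition above the campaign mean inhibition plus 3 SD, cut at about 35% in these data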
Apaf-1 inh: blocks human Apaf-1 apoptosome activity | O14727 | reconstituted apoptosome caspase-3 activity, DEVD-Rh110 fluorescence | inhibition, % at 20 µM | 330,000 compounds, 0.71% hits | AID 489030; active means inhibition of at least 40% at 20 µM
Target sequence (O14727 whole entry, looked up): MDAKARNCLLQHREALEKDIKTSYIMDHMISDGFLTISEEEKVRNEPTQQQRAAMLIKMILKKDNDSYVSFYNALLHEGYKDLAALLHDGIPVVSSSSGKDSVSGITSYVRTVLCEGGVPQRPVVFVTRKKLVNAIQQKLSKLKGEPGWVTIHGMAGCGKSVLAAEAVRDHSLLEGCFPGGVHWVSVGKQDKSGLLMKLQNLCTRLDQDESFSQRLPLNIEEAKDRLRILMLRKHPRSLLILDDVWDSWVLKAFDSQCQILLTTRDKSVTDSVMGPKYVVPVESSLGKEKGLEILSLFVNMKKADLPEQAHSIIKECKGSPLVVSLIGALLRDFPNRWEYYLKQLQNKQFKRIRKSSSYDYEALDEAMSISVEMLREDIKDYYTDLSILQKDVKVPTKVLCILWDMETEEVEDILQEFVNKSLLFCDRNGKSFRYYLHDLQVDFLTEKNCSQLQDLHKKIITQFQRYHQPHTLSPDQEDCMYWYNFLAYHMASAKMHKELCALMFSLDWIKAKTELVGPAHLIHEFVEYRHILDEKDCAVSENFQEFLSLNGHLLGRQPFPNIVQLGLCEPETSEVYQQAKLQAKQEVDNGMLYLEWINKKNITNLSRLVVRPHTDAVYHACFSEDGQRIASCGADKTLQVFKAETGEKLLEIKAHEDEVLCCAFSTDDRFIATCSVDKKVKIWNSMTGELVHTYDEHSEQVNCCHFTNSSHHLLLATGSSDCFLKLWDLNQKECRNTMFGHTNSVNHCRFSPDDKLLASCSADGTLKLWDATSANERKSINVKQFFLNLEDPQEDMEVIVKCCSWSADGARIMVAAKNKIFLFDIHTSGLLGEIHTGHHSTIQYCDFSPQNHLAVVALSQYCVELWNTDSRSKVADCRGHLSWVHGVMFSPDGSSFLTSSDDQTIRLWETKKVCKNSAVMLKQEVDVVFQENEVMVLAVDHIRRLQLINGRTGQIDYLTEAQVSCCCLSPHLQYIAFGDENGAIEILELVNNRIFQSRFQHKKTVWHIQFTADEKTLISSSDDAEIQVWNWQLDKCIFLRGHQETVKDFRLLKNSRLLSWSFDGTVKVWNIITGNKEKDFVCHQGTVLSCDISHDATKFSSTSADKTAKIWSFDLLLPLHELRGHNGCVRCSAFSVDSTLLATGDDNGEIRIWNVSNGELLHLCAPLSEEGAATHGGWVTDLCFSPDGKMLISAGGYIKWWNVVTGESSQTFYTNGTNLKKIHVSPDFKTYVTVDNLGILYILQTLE
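Material: cell-free apoptosome with Apaf-1, procaspase-3 and caspase-9; Buffer or medium: Hepes pH 7.5 with detergent and BSA; Reagent: cytochrome c trigger plus (Z-DEVD)2-Rh110 caspase-3 substrate; Times: compound with Apaf-1, dATP, procaspase-3 30 min, then 50 min reaction, room temperature; Technique: Rh110 fluorescence intensity.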
PAD4 FP inh: inhibitors of human PAD4 | inhibition, % at 6.36 µM | recombinant PAD4, RCA probe fluorescence polarization | 330,000 compounds, 0.41% hits | Q9UM07;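 active means percent inhibition above a cutoff equal to the mean of all tested compounds plus 3 SD, cut at about 15% in these data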
UBC9 SUMO inh: inhibitors of human SUMOylation (UBC9) | P63279 | HTRF SUMOylation assay, SAE1/SAE2 + UBC9, in vitro | inhibition, % at 35 µM | 290,000 compounds, 0.36% hits | AID 2006; in the data active means inhibition above about 50%, passing the limit was not always enough; inconclusive means no clear call, values can overlap the other calls
TDP2 inh: blocks human TDP2 phosphodiesterase activity; 370,000 compounds, 0.34% hits; O95551; recombinant TDP2, T5PNP hydrolysis, p-nitrophenol absorbance 415 nm; inhibition, % at 12.8 µM;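 active means inhibition above the mean of all tested compounds plus 3 SD, set per campaign, cut at about 25% in these data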
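System – recombinant human TDP2 · Quantity – TDP2 enzyme at 120 nM final · Doses – single concentration, 12.8 µM nominal, with 1% DMSO · Incubation – 2 h at 37 °C · Measured by – epi absorbance of p-nitrophenol freed from T5PNP by hydrolysis · Read-out – % inhibition relative to enzyme-containing and enzyme-free wells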
PAD4 FP conf: PAD4 (human) inhibition, confirmed. shares compounds with PAD4 FP inh. recombinant PAD4, RCA probe fluorescence polarization. inhibition, % at 6.36 µM. 1,200 compounds, 28% hits. AID 488796;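 active means mean inhibition across replicates above the hit cutoff set by the earlier primary screen, cut at about 15% in these data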;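 further: inhibitors block active-site labeling by the probe so polarization falls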
Apaf-1 inh conf: confirmation of Apaf-1 inhibitors | shares compounds with Apaf-1 inh | reconstituted apoptosome, caspase-3 DEVD-Rh110 fluorescence | inhibition, % at 20 µM | 1,800 compounds, 25% hits;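 active means mean inhibition of at least 40% at 20 µM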
Rh110 interf inh: Rh110 signal interference in Apaf-1 inhibitor counter-screen; shares compounds with Apaf-1 inh; Rh110 fluorescence interference, quenched caspase reaction; activation (fluorescence interference), % at 20 µM; 1,800 tested, under 10 active; AID 504615;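 active means signal rise of 40% or more at 20 µM, treated as a fluorescence artifact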
Apaf1 inh interf: counter-screen for Apaf-1 inhibitors: fluorescence interference, dose response. shares compounds with Apaf-1 inh. fluorescence interference counterscreen, Apaf-1 assay format. IC50, µM. 460 tested, under 10 active. AID 588538; call rule not given here
TDP2 confirm: human TDP2 inhibition, confirmation. AID 743263. 1,100 compounds, 22% hits. shares compounds with TDP2 inh. inhibition, % at 12.8 µM. recombinant human TDP2, absorbance read-out; in the data active means inhibition above about 25%
Hits are given with their value; - = inactive; ? = inconclusive; . = not tested or not shown.

SMILES | JMJD2C inh | GSTO1 counter | Apaf-1 inh | PAD4 FP inh | UBC9 SUMO inh | TDP2 inh | PAD4 FP conf | TDP2 confirm | others
Cc1cc(NC(=O)CCC(=O)N(c2ccccc2)C(C(=O)NC2CCCC2)c2ccccc2F)no1 (stereo not drawn) | - | - | - | 19.0 | - | - | - | .
NC(=O)C1CCN(c2nc(-c3ccc4c(c3)CCO4)cs2)CC1 | . | . | . | . | . | - | . | .
Cc1nnc(N/N=C/c2ccc(-c3ccccc3F)o2)n1N | - | - | - | 25 | - | 59 | - | -
O=C(NCCc1ccccc1)OCc1cn(Cc2cccc(C(F)(F)F)c2)nn1 | . | . | . | . | . | - | . | .
Cc1ccc(NC2=C(NCCO)C(=O)c3ccccc3C2=O)cc1 | - | 49 | 78 | 40 | - | 44 | - | 39 | Apaf-1 inh conf=61;Rh110 interf inh=-;Apaf1 inh interf=-
CCOc1cc(/C=C2\C(=O)N(CCC#N)N=C2C)ccc1OCC(N)=O | - | 54 | 58 | 57 | - | 77 | - | - | Apaf-1 inh conf=-;Rh110 interf inh=-
CC(=O)c1c2c3c(cccc3n(C)c1=O)C(=O)c1ccccc1-2 | - | - | - | - | - | . | . | .
FC(F)(F)c1cc(CNC2CCC23CCCCC3)ccc1Cl (stereo not drawn) | . | . | . | . | . | - | . | .
COc1ccc(NC(=O)CC2Nc3cc(C)c(C)cc3NC2=O)c([N+](=O)[O-])c1 (stereo not drawn) | - | - | - | - | - | - | . | .
Cc1cccc(-n2c(N)c(C(=O)NCCN3CCOCC3)c3nc4ccccc4nc32)c1 | - | 37 | 51 | 17 | - | - | - | . | Apaf-1 inh conf=-;Rh110 interf inh=-
CCN1CCN(Cc2ccc(NC(=O)c3ccc(C)c(NC(=O)c4ccno4)c3)cc2C(F)(F)F)CC1 | - | - | - | - | - | - | . | .
O=C(Nc1c(-c2ccccc2)[nH][nH]c1=O)c1ccc2ccccc2c1 | . | . | . | . | . | - | . | .
CCOc1ccc(-n2c(COc3ccccc3)nnc2SCC(=O)Nc2ccc(OCc3ccccc3)cc2)cc1 | . | . | . | . | . | - | . | .
CCN(CC)c1ccc(N=Cc2ccc(N(CC)CC)cc2O)cc1 | - | 57.4 | - | 16.7 | - | - | - | .
Cc1cccc(-c2cccc3c4c([nH]c23)[C@@H]2C[C@H](N(C)C(=O)OCc3ccccc3)[C@H]([C@H](C)O)CN2CC4)c1 | . | . | . | . | . | - | . | .
COC(=O)C1=C[C@@H]([C@@H](C)[C@H](OC)c2ccccc2Br)[C@@H]2OCCC[C@H]12 | . | . | . | . | . | - | . | .
CCOC(=O)C1(C)C=C(Nc2ccc(O)cc2)C(=O)N1c1ccc(O)cc1 (stereo not drawn) | - | 89 | - | 85 | - | 28 | - | -
COc1ccc(C(=O)C2CCN(c3ncnc4sccc34)CC2)cc1 | . | . | . | . | . | - | . | .
O=C(CN1C(=O)c2cccc3cccc1c23)Nc1ccc(S(=O)(=O)N2CCOCC2)cc1 | - | - | - | - | - | - | . | .
C=CC1=C2C=C(C3CC3)N(CC3CC3)C=C2C(=O)C(C)(OC(=O)c2ccco2)C1=O (stereo not drawn) | - | - | - | - | . | - | . | .
O=C(CC1Nc2cccc3cccc(c23)NC1=O)Nc1ccc(F)cc1 (stereo not drawn) | - | - | 96 | 59 | 68 | - | - | . | Apaf-1 inh conf=-;Rh110 interf inh=-
O=C(O)COc1ccc(/C=N/n2c(COc3ccccc3)nc3ccccc3c2=O)cc1 | - | - | - | - | - | - | . | .
COC(=O)[C@]12C[C@H](CC(=O)N3CCSCC3)C(=O)N(Cc3cccc4ccccc34)C1=C[C@H](COCc1ccccc1)O[C@@H]2C | . | . | . | . | . | - | . | .
Cc1ccccc1NC1=C(Cl)C(=O)OC1OC(=O)c1ccccc1C (stereo not drawn) | - | - | - | 43.9 | - | - | - | .
CC1CCCC(NC(=O)COC(=O)c2ccc([N+](=O)[O-])s2)C1C (stereo not drawn) | - | . | 41 | 15 | . | 32 | - | 37 | Apaf-1 inh conf=-;Rh110 interf inh=-
SMILES | JMJD2C inh | GSTO1 counter | Apaf-1 inh | PAD4 FP inh | UBC9 SUMO inh | TDP2 inh | PAD4 FP conf | TDP2 confirm | others
COc1cc(C(=O)c2nccc3cc(OC)c(OC)cc23)c([N+](=O)[O-])cc1OC | - | 55 | - | 40 | 87 | 49 | - | 35
CCn1c(SCC(=O)NN=Cc2c(C)nn(-c3ccccc3)c2C)nnc1-c1ccc(OC)c(OC)c1 | . | . | . | . | . | - | . | .
CCc1nnc(N/N=C/c2ccc(-c3ccc([N+](=O)[O-])cc3)o2)n1N | - | - | - | 25 | - | 68 | - | -
CC(C)C[C@H]1COc2cc(Br)ccc2S(=O)(=O)N1Cc1cn(CCC2OCCCO2)nn1 | . | . | . | . | . | - | . | .
Cc1ccc(NC(=O)c2ccc3c(c2)OCCO3)nc1 | - | - | - | 15.8 | . | - | - | .
CCN(CC)CCN(C(=O)c1ccc2ncsc2c1)c1nc2cc3c(cc2s1)OCO3 | - | - | - | 22 | - | - | - | .
Cc1ccc(S(=O)(=O)/N=C2\C=C(Nc3ccc(O)cc3)C(=O)c3ccccc32)cc1 | - | . | 96 | 55 | . | . | 54 | . | Apaf-1 inh conf=97;Rh110 interf inh=-;Apaf1 inh interf=-
C=CCN1C=C2C(=O)C(C)(OC(=O)CCC(=O)OC)C(=O)C=C2C=C1C1CC1 (stereo not drawn) | - | 37 | 43 | 17 | - | - | - | . | Apaf-1 inh conf=53;Rh110 interf inh=-;Apaf1 inh interf=-
N#Cc1cc(-c2ccccc2)[nH]c1-c1nccc2ccccc12 | - | - | - | 21.9 | - | - | - | .
COc1cc(/C=C2\C(=O)N(CCC#N)N=C2C)ccc1OCC(=O)Nc1ccccc1 | - | 47 | 93 | 51 | - | 84 | - | - | Apaf-1 inh conf=-;Rh110 interf inh=-
O=C(N/N=C1\C/C(=N\NC(=O)c2ccncc2)c2ccccc21)c1ccncc1 | - | 56 | 93 | 44 | 52 | - | - | . | Apaf-1 inh conf=60;Rh110 interf inh=-;Apaf1 inh interf=-
C=CCN1C(=O)[C@@H](CC(=O)NCCc2ccccc2OC)[C@]2(C(=O)OC)CCCCC=C12 | . | . | . | . | . | - | . | .
O=C(CCS(=O)(=O)c1ccccc1)Nc1ccc(F)cc1F | . | . | . | . | . | - | . | .
C/C(=N/NC(=O)CSc1nc2ccccc2s1)c1ccncc1 | - | - | - | - | - | - | . | .
O=C(O)C1CCN(C(=O)c2ccccc2Cl)CC1 | - | - | - | - | - | - | . | .
CC(=O)Nc1ccc(S(=O)(=O)NCc2ccc3c(c2)cc(C)n3C)cc1 | - | - | 51 | 16 | - | - | - | . | Apaf-1 inh conf=-;Rh110 interf inh=-
CC1=NN(c2ccc(C(=O)O)c(N)c2)C(=O)C1 | - | 63 | 62 | 25 | 79 | - | 17 | . | Apaf-1 inh conf=-;Rh110 interf inh=-
COc1ccc(-c2cc(=O)n(CCC#N)[nH]2)cc1 | - | 36 | 94 | 70 | - | 92 | - | - | Apaf-1 inh conf=-;Rh110 interf inh=-
COC/C=C/C1=CC2=CC(=O)C(C)(OC(=O)c3cnc4ccccc4n3)C(=O)C2=CN1CC1CC1 (stereo not drawn) | - | - | - | 23.8 | . | . | - | .
CCCN1CCS(=O)(=O)N(Cc2cn(Cc3ccc(OC)cc3)nn2)C(C(=O)OC)C1 (stereo not drawn) | . | . | . | . | . | - | . | .
